Experimental data as given in the EternaBench riboswitch data.

Test system: MS2 coat protein
Assay: apparent Kd, MS2 coat protein; higher = weaker binding; RNA-MaP array; theophylline 2 mM where present
Method in brief: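 Green signal from SNAP-549-labelled MS2 coat protein was normalised to red-channel RNA signal and to the median Fmax of control clusters. The protein was titrated from 0.7 or 1.5 nM, doubling to 3 µM, without and then with constant ligand, over designs transcribed by stalled E. coli RNA polymerase on Illumina sequencing-chip clusters, in 100 mM Tris-HCl pH 7.5, 80 mM KCl, 4 mM MgCl2, BSA, DTT, yeast tRNA and Tween-20. The apparent Kd is the median of filtered per-cluster binding-curve fits.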

[1] = designed as: ON switch for theophylline, no ligand
[2] = ligand present: theophylline, designed as: ON switch for theophylline
[3] = designed as: OFF switch for theophylline, no ligand
[4] = ligand present: theophylline, designed as: OFF switch for theophylline

Row | Sequence | apparent Kd [1] [µM] | apparent Kd [2] [µM] | apparent Kd [3] [µM] | apparent Kd [4] [µM]
1 | UGUAUGUGAUUUGAUACCAGACCAACUGGUAAUACAUGAGGAUCACCCAUGUAGAUUUGGGUCCCUUGGCAGCAAAUCGCAUACU | 0.048 | 0.0117 |  | 
2 | UUAUGAUGUUCCGAUACCAGCCAUGUGGUUCUAACUUAACAUGAGGAUCACCCAUGUACCGGCCCUUGGCAGCGGAUGUGGAUUA | 0.0112 | 0.017 |  | 
3 | UUAUUUAUAAUGGAUACCAGUUUAAUGGCCGCAAAUCCUGACAUGAGGAUCACCCAUGUAAGCCCUUGGCAGCUGUUAUGGGUUU |  |  | 0.0348 | 0.0413
4 | UUAUUUAUAAUUGAUACCAGUUUAAUGGCCGCAAAUCCUGACAUGAGGAUCACCCAUGUAAGCCCUUGGCAGCGGUUAUGGGUUU |  |  | 0.021 | 0.0211
5 | UUUGAUAGGACAGAUACCAGCGUGUUGUUGAACAUGAGGAUCACCCAUGUAGUGAUCAAGCGCCCUUGGCAGCUGGUUUGUUAGG | 0.236 | 0.0817 |  | 
